ChEMBL document CHEMBL2177094, “Structure dependence of long-chain [18F]fluorothia fatty acids as myocardial fatty acid oxidation probes” (J Med Chem, 2012)

Assays:
Heart [1] = assay: Biodistribution in overnight fasted Sprague-Dawley rat heart aqueous fraction at 0.7 to 1.4 MBq, iv at 30 mins by Folch-type extraction method; assay type: ADME, organism-based; details: in vivo, 0.5 h
Summary of the method: (§1)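 Female Sprague-Dawley rats, fasted overnight, under isoflurane (3.5% induction, 1.5% maintenance). [18F] tracer in 0.5–1.0% BSA/saline was given by tail vein. POCA group: 30 mg/kg i.p. 120 min before tracer. About 0.5 g tissue was homogenized and sonicated in chloroform/methanol (2:1) at 0 °C, then 40% urea and 5% H2SO4 were added and spun 10 min at 1,800 g. Aqueous, organic and pellet fractions were counted as % of total.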

Heart [2] = assay: Drug uptake in overnight fasted Sprague-Dawley rat heart at 0.7 to 1.4 MBq, iv at 120 mins; assay type: ADME, organism-based; details: in vivo, 2 h
Summary of the method: (§2)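 Overnight-fasted female Sprague-Dawley rats under isoflurane received the [18F] tracer in 0.5–1.0% BSA/saline by tail vein. POCA group: 30 mg/kg i.p. 2 h before tracer. Tissues were excised at 30 or 120 min, weighed and gamma-counted with decay correction. Uptake = % dose kg/g, i.e. CPM tissue × body wt (kg) × 100 / (tissue wt (g) × CPM dose). n = 5–6.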

Blood [3] = assay: Drug uptake in overnight fasted Sprague-Dawley rat blood at 0.7 to 1.4 MBq, iv preincubated with POCA for 2 hrs before compound administration measured at 120 mins post treatment; assay type: ADME, organism-based; details: in vivo; summary of the method: as §2
Liver [4] = assay: Drug uptake in overnight fasted Sprague-Dawley rat liver at 0.7 to 1.4 MBq, iv at 120 mins; assay type: ADME, organism-based; details: in vivo, 2 h
Summary of the method: (§3)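 Female rats fasted overnight, under isoflurane (3.5% induction, 1.5% maintenance). 18F-labelled tracer formulated in 0.5–1.0% BSA/saline, injected via tail vein. Tissues harvested at 30 or 120 min, weighed, gamma-counted, decay-corrected. Uptake expressed as % dose kg/g, i.e. tissue CPM × body wt (kg) × 100 / (tissue wt (g) × dose CPM). POCA groups received 30 mg/kg i.p. 2 h before tracer. n = 5–6.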

Heart [5] = assay: Biodistribution in overnight fasted Sprague-Dawley rat heart organic fraction at 0.7 to 1.4 MBq, iv at 30 mins by Folch-type extraction method; assay type: ADME, organism-based; details: in vivo, 0.5 h; summary of the method: as §1
Heart [6] = assay: Drug uptake in overnight fasted Sprague-Dawley rat heart at 0.7 to 1.4 MBq, iv at 30 mins; assay type: ADME, organism-based; details: in vivo, 0.5 h; summary of the method: as §3
Muscle tissue [7] = assay: Biodistribution in overnight fasted Sprague-Dawley rat muscle pellet fraction at 0.7 to 1.4 MBq, iv preincubated with POCA for 2 hrs before compound administration measured at 120 mins post treatment by Folch-type extraction method; assay type: ADME, organism-based; details: in vivo; summary of the method: as §1
Blood [8] = assay: Drug uptake in overnight fasted Sprague-Dawley rat blood at 0.7 to 1.4 MBq, iv at 120 mins; assay type: ADME, organism-based; details: in vivo, 2 h; summary of the method: as §2
Liver [9] = assay: Biodistribution in overnight fasted Sprague-Dawley rat liver organic fraction at 0.7 to 1.4 MBq, iv at 30 mins by Folch-type extraction method; assay type: ADME, organism-based; details: in vivo, 0.5 h; summary of the method: as §1
Kidney = assay: Drug uptake in overnight fasted Sprague-Dawley rat kidney at 0.7 to 1.4 MBq, iv preincubated with POCA for 2 hrs before compound administration measured at 30 mins post treatment; assay type: ADME, organism-based; details: in vivo, 0.5 h; summary of the method: as §3
Brain = assay: Drug uptake in overnight fasted Sprague-Dawley rat brain at 0.7 to 1.4 MBq, iv preincubated with POCA for 2 hrs before compound administration measured at 30 mins post treatment; assay type: ADME, organism-based; details: in vivo, 0.5 h; summary of the method: as §2
Liver [10] = assay: Biodistribution in overnight fasted Sprague-Dawley rat liver organic fraction at 0.7 to 1.4 MBq, iv preincubated with POCA for 2 hrs before compound administration measured at 120 mins post treatment by Folch-type extraction method; assay type: ADME, organism-based; details: in vivo; summary of the method: as §1
Liver [11] = assay: Drug uptake in overnight fasted Sprague-Dawley rat liver at 9 to 11 MBq, iv at 5 mins by microPET analysis; assay type: ADME, organism-based; details: in vivo
Summary of the method: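 Female rats fasted overnight, under isoflurane. 18F-labelled tracer (9–11 MBq) given into a tail vein. Dynamic PET acquisition over the upper thorax for 50 min, then a static whole-body scan 55–115 min post-injection. 2–5 rats per tracer.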

Heart [12] = assay: Biodistribution in overnight fasted Sprague-Dawley rat heart aqueous fraction at 0.7 to 1.4 MBq, iv preincubated with POCA for 2 hrs before compound administration measured at 120 mins post treatment by Folch-type extraction method; assay type: ADME, organism-based; details: in vivo; summary of the method: as §1
Heart [13] = assay: Drug uptake in overnight fasted Sprague-Dawley rat heart at 0.7 to 1.4 MBq, iv preincubated with POCA for 2 hrs before compound administration measured at 30 mins post treatment; assay type: ADME, organism-based; details: in vivo, 0.5 h; summary of the method: as §3
Heart [14] = assay: Biodistribution in overnight fasted Sprague-Dawley rat heart pellet fraction at 0.7 to 1.4 MBq, iv preincubated with POCA for 2 hrs before compound administration measured at 120 mins post treatment by Folch-type extraction method; assay type: ADME, organism-based; details: in vivo; summary of the method: as §1
Bone = assay: Drug uptake in overnight fasted Sprague-Dawley rat bone at 0.7 to 1.4 MBq, iv at 30 mins; assay type: ADME, organism-based, Bone element; details: in vivo, 0.5 h; summary of the method: as §2
Muscle tissue [15] = assay: Biodistribution in overnight fasted Sprague-Dawley rat muscle aqueous fraction at 0.7 to 1.4 MBq, iv at 30 mins by Folch-type extraction method; assay type: ADME, organism-based; details: in vivo, 0.5 h; summary of the method: as §1
Liver [16] = assay: Drug uptake in overnight fasted Sprague-Dawley rat liver at 0.7 to 1.4 MBq, iv preincubated with POCA for 2 hrs before compound administration measured at 120 mins post treatment; assay type: ADME, organism-based; details: in vivo; summary of the method: as §3
Heart [17] = assay: Biodistribution in overnight fasted Sprague-Dawley rat heart pellet fraction at 0.7 to 1.4 MBq, iv preincubated with POCA for 2 hrs before compound administration measured at 30 mins post treatment by Folch-type extraction method; assay type: ADME, organism-based; details: in vivo, 0.5 h; summary of the method: as §1
Muscle tissue [18] = assay: Biodistribution in overnight fasted Sprague-Dawley rat muscle pellet fraction at 0.7 to 1.4 MBq, iv at 120 mins by Folch-type extraction method; assay type: ADME, organism-based; details: in vivo, 2 h; summary of the method: as §1
Blood [19] = assay: Drug uptake in overnight fasted Sprague-Dawley rat blood at 0.7 to 1.4 MBq, iv at 30 mins; assay type: ADME, organism-based; details: in vivo, 0.5 h; summary of the method: as §2
Muscle tissue [20] = assay: Drug uptake in overnight fasted Sprague-Dawley rat muscle at 0.7 to 1.4 MBq, iv preincubated with POCA for 2 hrs before compound administration measured at 30 mins post treatment; assay type: ADME, organism-based; details: in vivo, 0.5 h; summary of the method: as §3
Lung = assay: Drug uptake in overnight fasted Sprague-Dawley rat lung at 0.7 to 1.4 MBq, iv at 30 mins; assay type: ADME, organism-based; details: in vivo, 0.5 h; summary of the method: as §3
Muscle tissue [21] = assay: Biodistribution in overnight fasted Sprague-Dawley rat muscle pellet fraction at 0.7 to 1.4 MBq, iv at 30 mins by Folch-type extraction method; assay type: ADME, organism-based; details: in vivo, 0.5 h; summary of the method: as §1
Blood [22] = assay: Drug uptake in overnight fasted Sprague-Dawley rat blood at 0.7 to 1.4 MBq, iv preincubated with POCA for 2 hrs before compound administration measured at 30 mins post treatment; assay type: ADME, organism-based; details: in vivo, 0.5 h; summary of the method: as §2
Liver [23] = assay: Drug uptake in overnight fasted Sprague-Dawley rat liver at 0.7 to 1.4 MBq, iv preincubated with POCA for 2 hrs before compound administration measured at 30 mins post treatment; assay type: ADME, organism-based; details: in vivo, 0.5 h; summary of the method: as §3
Muscle tissue [24] = assay: Biodistribution in overnight fasted Sprague-Dawley rat muscle organic fraction at 0.7 to 1.4 MBq, iv at 30 mins by Folch-type extraction method; assay type: ADME, organism-based; details: in vivo, 0.5 h; summary of the method: as §1
Liver [25] = assay: Drug uptake in overnight fasted Sprague-Dawley rat liver at 0.7 to 1.4 MBq, iv at 30 mins; assay type: ADME, organism-based; details: in vivo, 0.5 h; summary of the method: as §3
Heart [26] = assay: Drug uptake in overnight fasted Sprague-Dawley rat heart at 0.7 to 1.4 MBq, iv preincubated with POCA for 2 hrs before compound administration measured at 120 mins post treatment; assay type: ADME, organism-based; details: in vivo; summary of the method: as §3

SMILES | Drug uptake (Heart [1]) [%] | Drug uptake (Heart [2]) [%IDKg/g] | Drug uptake (Blood [3]) [%IDKg/g] | Drug uptake (Liver [4]) [%IDKg/g] | Drug uptake (Heart [5]) [%] | Drug uptake (Heart [6]) [%IDKg/g] | Drug uptake (Muscle tissue [7]) [%] | Drug uptake (Blood [8]) [%IDKg/g] | Drug uptake (Liver [9]) [%] | Drug uptake (Kidney) [%IDKg/g] | Drug uptake (Brain) [%IDKg/g] | Drug uptake (Liver [10]) [%] | Drug uptake (Liver [11]) | Drug uptake (Heart [12]) [%] | Drug uptake (Heart [13]) [%IDKg/g] | Drug uptake (Heart [14]) [%] | Drug uptake (Bone) [%IDKg/g] | Drug uptake (Muscle tissue [15]) [%] | Drug uptake (Liver [16]) [%IDKg/g] | Drug uptake (Heart [17]) [%] | other results
O=C(O)CCSCCCCCCCCCCCCCC[18F] | 3.97 | 0.2144 | 0.0125 | 0.3759 | 17.29 | 0.314 | 32.62 | 0.0098 | 51.66 | 0.235 | 0.0385 | 67.69 | Active | 3.39 | 0.1814 | 21.68 | 0.2309 | 28.99 | 0.1341 | 24.67 | Drug uptake (Muscle tissue [18]): 39.51%; Drug uptake (Blood [19]): 0.0392 %IDKg/g; Drug uptake (Muscle tissue [20]): 0.0443 %IDKg/g; Drug uptake (Lung): 0.0755 %IDKg/g; Drug uptake (Muscle tissue [21]): 32.22%; Drug uptake (Blood [22]): 0.051 %IDKg/g; Drug uptake (Liver [23]): 0.4064 %IDKg/g; Drug uptake (Muscle tissue [24]): 38.77%; Drug uptake (Liver [25]): 0.6292 %IDKg/g; Drug uptake (Heart [26]): 0.1025 %IDKg/g
O=C(O)CCSCCCCCCCCCCCC[18F] | 2.63 | 0.1069 | 0.0392 | 0.47 | 38.56 | 0.589 | 32.69 | 0.0105 | 48.25 | 0.2477 | 0.04879 | 50 | Active | 7.53 | 0.0792 | 24.47 | 0.235 | 23.24 | 0.4433 | 32.81 | Drug uptake (Muscle tissue [18]): 49.81%; Drug uptake (Blood [19]): 0.07 %IDKg/g; Drug uptake (Muscle tissue [20]): 0.0333 %IDKg/g; Drug uptake (Lung): 0.099 %IDKg/g; Drug uptake (Muscle tissue [21]): 43.18%; Drug uptake (Blood [22]): 0.0633 %IDKg/g; Drug uptake (Liver [23]): 0.6197 %IDKg/g; Drug uptake (Muscle tissue [24]): 33.56%; Drug uptake (Liver [25]): 0.899 %IDKg/g; Drug uptake (Heart [26]): 0.1042 %IDKg/g
O=C(O)CCSCCCC/C=C\CCCCCCCC[18F] | 2.86 | 0.8164 | 0.0141 | 0.8488 | 8.46 | 0.7028 | 35.36 | 0.0185 | 19.87 | 0.1932 | 0.0368 | 68.06 | Active | 4.19 | 0.1155 | 29.14 | 0.1531 | 18.79 | 0.1666 | 23.8 | Drug uptake (Muscle tissue [18]): 67.95%; Drug uptake (Blood [19]): 0.0441 %IDKg/g; Drug uptake (Muscle tissue [20]): 0.0297 %IDKg/g; Drug uptake (Lung): 0.0496 %IDKg/g; Drug uptake (Muscle tissue [21]): 59.12%; Drug uptake (Blood [22]): 0.0606 %IDKg/g; Drug uptake (Liver [23]): 0.8162 %IDKg/g; Drug uptake (Muscle tissue [24]): 21.75%; Drug uptake (Liver [25]): 1.1847 %IDKg/g; Drug uptake (Heart [26]): 0.076 %IDKg/g
O=C(O)CCCCSCCCCCCCCCCCC[18F] | 4.02 | 0.2815 | 0.0271 | 0.7548 | 25.81 | 0.4413 | 31.41 | 0.0241 | 45.61 | 0.3441 | 0.0879 | 64.78 | Active | 3.3 | 0.3331 | 22.48 | 0.1171 | 16.49 | 0.419 | 32.16 | Drug uptake (Muscle tissue [18]): 42.06%; Drug uptake (Blood [19]): 0.029 %IDKg/g; Drug uptake (Muscle tissue [20]): 0.0639 %IDKg/g; Drug uptake (Lung): 0.0621 %IDKg/g; Drug uptake (Muscle tissue [21]): 38.95%; Drug uptake (Blood [22]): 0.051 %IDKg/g; Drug uptake (Liver [23]): 0.8492 %IDKg/g; Drug uptake (Muscle tissue [24]): 44.55%; Drug uptake (Liver [25]): 1.126 %IDKg/g; Drug uptake (Heart [26]): 0.2288 %IDKg/g
